What is called Ki is the equilibrium dissociation constant of an inhibitor or competing ligand from its target. A higher Ki goes with weaker binding.

SMILES strings stand for the structures.

Data on 7 compounds can be found in ChEMBL document CHEMBL1145194, “A bivalent ligand (KDAN-18) containing delta-antagonist and kappa-agonist pharmacophores bridges delta2 and kappa1 opioid receptor phenotypes” (J Med Chem, 2005).

Test [1] concerns the target T1, Opioid receptors; delta & kappa (Homo sapiens, UniProt P41145+P41143). Description: Inhibition of [3H]U-69593 binding to delta and kappa opioid receptors expressed in HEK 293 cells with 100 nM benzylidenenaltrexone. As to conditions: hek293. Format: cell-based. An outline of the steps: (§1)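 Radioligand binding on intact HEK cells with [3H]U69593, using either δ and κ coexpressed in one line or a mixture of HEK cells singly expressing δ or κ. Run alone, with 10 nM NTB, or with 100 nM BNTX.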

Test [2] deals with T1, Opioid receptors; delta & kappa. Description: Inhibition of [3H]-U-69,593 binding to delta and kappa opioid receptors co-expressed in HEK 293 cells with 10 nM naltriben. In kind it is cell-based. As to conditions: hek293. An outline of the steps:
as §1

Test [3] deals with Mus musculus. Description: Ratio of effective dose of compound producing agonistic activity in presence and absence of norbinaltorphimine (2.5 nmol) upon intrathecal administration in mouse tail flick assay. In general terms: Thermal pain tests record how soon the animal reacts.
Test [4] relates to Mus musculus. The test is described as follows: Ratio of effective dose of compound producing agonistic activity in presence and absence of benzylidenenaltrexone (25 pmol) upon intrathecal administration in mouse tail flick assay. In kind it is functional. An outline of the steps: (§2)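 Intrathecal tail-flick in CD1 mice. BNTX was given i.t. at 25 pmol with a 10 min peak time. Ratio is agonist ED50 with antagonist divided by agonist ED50 alone, taken as significant when its 95% confidence interval is >1.0. For combination dosing, the monovalent pair was coadministered i.t. equimolar.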

Test [5] concerns the target T1, Opioid receptors; delta & kappa. The test is described as follows: Inhibition of [3H]-U-69,593 binding to delta and kappa opioid receptors co-expressed in HEK 293 cells with 100 nM benzylidenenaltrexone. Format: cell-based. As to conditions: hek293. An outline of the steps: as §1
The target is the same in test [6]. The test is described as follows: Inhibition of [3H]U-69593 binding to delta and kappa opioid receptors expressed in HEK 293 cells with 10 nM naltriben. In kind it is cell-based. The note with it: hek293. An outline of the steps:
as §1

The target is the same in test [7]. Description: Inhibition of [3H]U-69593 binding to delta and kappa opioid receptors expressed in HEK 293 cells. In kind it is cell-based. The note with it: hek293. An outline of the steps:
as §1

For test [8] the target is unchanged. The test is described as follows: Inhibition of [3H]deltorphin II binding to delta and kappa opioid receptors coexpressed in HEK 293 cells. In kind it is cell-based. As to conditions: hek293.
Test [9] concerns Mus musculus. The test is described as follows: Ratio of effective dose of compound producing agonistic activity in presence and absence of CTOP (5.9 pmol) upon intrathecal administration in mouse tail flick assay. Format: functional.
For test [10], the system named is Mus musculus. The test is described as follows: Effective dose required for agonistic activity upon intrathecal administration in mouse (n=10) tail flick assay. In kind it is functional. An outline of the steps: (§3)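 CD1 mice dosed intrathecally, antinociception by tail-flick. A response counted as positive when latency exceeded control latency plus 3 SD of mean reaction time. ED50 given with 95% confidence limits. For combination dosing, the two monovalent ligands were coadministered i.t. in equimolar ratio.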

In test [11] the test system is Mus musculus. The test is described as follows: Ratio of effective dose of compound producing agonistic activity in presence and absence of naltriben (50 pmol) upon intrathecal administration in mouse tail flick assay. In kind it is functional. An outline of the steps: (§4)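 Intrathecal tail-flick in CD1 mice. NTB was given i.t. at 50 pmol with a 10 min peak time. Ratio is agonist ED50 with antagonist divided by agonist ED50 alone, taken as significant when its 95% confidence interval is >1.0. For combination dosing, the monovalent pair was coadministered i.t. equimolar.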

Test [12] concerns the target T1, Opioid receptors; delta & kappa. Description: Inhibition of [3H]deltorphin II binding to delta and kappa opioid receptors expressed in HEK 293 cells. In kind it is cell-based. The note with it: hek293.
For test [13] the target is unchanged. The test is described as follows: Inhibition of [3H]U-69593 binding to delta and kappa opioid receptors coexpressed in HEK 293 cells. Format: cell-based. The note with it: hek293. An outline of the steps: as §1
Test [14] concerns Mus musculus. The test is described as follows: Ratio of effective dose of compound producing agonistic activity in presence and absence of KDN21 upon intrathecal administration in mouse tail flick assay. Format: functional.
Test [15] relates to Mus musculus. Description: Ratio of effective dose of compound producing agonistic activity in presence and absence of norbinaltorphimine (2.5 nmol) upon intrathecal administration in mouse tail flick assay in presence of DN-18.
In test [16] the test system is Mus musculus. The test is described as follows: Effective dose required for agonistic activity upon intrathecal administration in mouse (n=10) tail flick assay in presence of DN-18. Format: functional. An outline of the steps:
as §3

The subject of test [17] is Mus musculus. Description: Ratio of effective dose of compound producing agonistic activity in presence and absence of benzylidenenaltrexone (25 pmol) upon intrathecal administration in mouse tail flick assay in presence of DN-18. In kind it is functional. An outline of the steps: as §2
In test [18] the test system is Mus musculus. Description: Ratio of effective dose of compound producing agonistic activity in presence and absence of naltriben (50 pmol) upon intrathecal administration in mouse tail flick assay in presence of DN-18. In kind it is functional. An outline of the steps: as §4

`CN(C(=O)Cc1ccc(Cl)c(Cl)c1)[C@H](CN1CCCC1)c1cccc(NC(=O)CNC(=O)CNC(=O)CCC(=O)NCC(=O)NCC(=O)Nc2cccc3c4c([nH]c23)[C@@H]2Oc3c(O)ccc5c3[C@@]23CCN(CC2CC2)[C@H](C5)[C@]3(O)C4)c1`: the inhibition constant Ki is reported as 1.14 nM in [1]; 2.34 nM in test [2]; 0.19 nM in test [5]; 1.94 nM in [6]; 2.51 nM in test [7]; 0.008 nM in test [8]. Also, the inhibition constant (Ki) turned out to be 0.52 nM in test [12] and 0.06 nM in test [13]. Moreover, the “ED50 Ratio” value worked out at 39.3 with Mus musculus [3]; 3 in the test with Mus musculus [4]; 0.8 in the test on Mus musculus [9]; 25.9 in the test on Mus musculus [11]; 0.65 in the test on Mus musculus [14]. This compound showed an ED50 in the test on Mus musculus [10] of 0.19 nmol/mouse.
With `CNC(=O)CNC(=O)CNC(=O)CCC(=O)NCC(=O)NCC(=O)Nc1cccc([C@@H](CN2CCCC2)N(C)C(=O)Cc2ccc(Cl)c(Cl)c2)c1`, the “ED50 Ratio” value in the test with Mus musculus [3] is 10.8; in the test on Mus musculus [4], 1.3; with Mus musculus [15], 44.8; in the test on Mus musculus [17], ~1; with Mus musculus [18] it was ~1; with Mus musculus [11], 1.5. The inhibition constant Ki in test [7] is 23.9 nM; in test [8], > 1000 nM; in [12], > 1000 nM; in [13] it was 36.2 nM. Besides, the ED50 with Mus musculus [16] worked out at 0.14 nmol/mouse; in the test with Mus musculus [10], 0.11 nmol/mouse.
Regarding `CNC(=O)CNC(=O)CCC(=O)NCC(=O)Nc1cccc2c3c([nH]c12)[C@@H]1Oc2c(O)ccc4c2[C@@]12CCN(CC1CC1)[C@H](C4)[C@]2(O)C3`, the Ki in test [7] is reported as > 1000 nM; in [8] it was 0.46 nM; in test [12], 0.15 nM; in [13], > 1000 nM.
`CNC(=O)CNC(=O)CCC(=O)NCC(=O)Nc1cccc([C@@H](CN2CCCC2)N(C)C(=O)Cc2ccc(Cl)c(Cl)c2)c1`: the “ED50 Ratio” value with Mus musculus [3] came to 11; in the test with Mus musculus [4], 1; in the test on Mus musculus [11] it was 1. For the same compound, the Ki in test [7] is 6.75 nM; in test [8] it was 281.2 nM; in [12], > 1000 nM; in [13] it was 41.6 nM. The ED50 in the test with Mus musculus [10] came out at 1.4 nmol/mouse.
On to `CNC(=O)CNC(=O)CNC(=O)CCC(=O)NCC(=O)NCC(=O)Nc1cccc2c3c([nH]c12)[C@@H]1Oc2c(O)ccc4c2[C@@]12CCN(CC1CC1)[C@H](C4)[C@]2(O)C3`, for which the Ki in [7] is given as > 1000 nM; in [8] it was 0.91 nM; in test [12], 1.07 nM; in [13] it was > 1000 nM.
As to `CN(C(=O)Cc1ccc(Cl)c(Cl)c1)[C@H](CN1CCCC1)c1cccc(NC(=O)CNC(=O)CNC(=O)CCCCC(=O)NCC(=O)NCC(=O)Nc2cccc3c4c([nH]c23)[C@@H]2Oc3c(O)ccc5c3[C@@]23CCN(CC2CC2)[C@H](C5)[C@]3(O)C4)c1`, the figures for the “ED50 Ratio” value in the test on Mus musculus [3], in the test with Mus musculus [4] and in the test on Mus musculus [11] were 3.4, 3.4 and 2, respectively. Besides, the ED50 in the test with Mus musculus [10] worked out at 0.5 nmol/mouse.
In the case of `CN(C(=O)Cc1ccc(Cl)c(Cl)c1)[C@H](CN1CCCC1)c1cccc(NC(=O)CNC(=O)CCC(=O)NCC(=O)Nc2cccc3c4c([nH]c23)[C@@H]2Oc3c(O)ccc5c3[C@@]23CCN(CC2CC2)[C@H](C5)[C@]3(O)C4)c1`, the Ki in test [1] is given as 2.75 nM; in test [2] it was 4.06 nM; in test [5] it was 3.79 nM; in test [6] it was 2.02 nM; in test [7] it was 1.9 nM; in test [8], 1.23 nM. Also, the Ki in test [12] is on record as 0.43 nM; in test [13], 1.66 nM. In addition, the “ED50 Ratio” value in the test with Mus musculus [3] was determined as 33; with Mus musculus [4], 2.1; in the test on Mus musculus [11] it was 1.1. This compound also returned an ED50 in the test on Mus musculus [10] of 0.44 nmol/mouse.
